Columns and labels:
[1] = target: T1, Serine/threonine-protein kinase Chk1 (Homo sapiens, UniProt O14757); assay: Inhibition of Chk1 by fluorescence assay
T1 sequence (O14757 whole entry): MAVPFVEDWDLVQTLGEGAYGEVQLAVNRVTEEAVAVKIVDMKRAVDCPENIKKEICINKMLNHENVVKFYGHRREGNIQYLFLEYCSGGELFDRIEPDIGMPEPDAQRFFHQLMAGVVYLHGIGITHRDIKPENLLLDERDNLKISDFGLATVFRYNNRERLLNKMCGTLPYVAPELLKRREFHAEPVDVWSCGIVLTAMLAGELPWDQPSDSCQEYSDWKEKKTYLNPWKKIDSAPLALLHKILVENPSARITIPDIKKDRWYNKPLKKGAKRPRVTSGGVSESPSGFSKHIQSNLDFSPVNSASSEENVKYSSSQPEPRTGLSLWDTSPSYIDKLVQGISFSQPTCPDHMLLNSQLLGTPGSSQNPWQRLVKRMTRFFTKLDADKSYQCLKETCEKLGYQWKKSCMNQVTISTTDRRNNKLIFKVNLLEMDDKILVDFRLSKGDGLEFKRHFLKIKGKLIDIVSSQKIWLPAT

NCI-H1299 = assay: Inhibition of camptothecin-induced cell cycle arrest in NCI-H1299 cells after 8 hrs; assay type: functional, cell-based; conditions: Homo sapiens, NCI-H1299, 8 h
Procedure, shortened: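 NCI-H1299 lung carcinoma cells held 16 h in camptothecin to arrest, then exposed to inhibitor a further 8 h. Escape into mitosis scored by mitosis-specific nucleolin phosphorylation, quantified with an antibody-coated bead-based assay.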

SMILES	IC50 [1] [nM]	EC50 (NCI-H1299) [nM]
Cc1[nH]nc2c1c(NCCN)nc1ccc(Cl)cc12	60	
CC(=O)Nc1ccc2[nH]c(=O)c3c(C)[nH]nc3c2c1	7080	
Cc1[nH]nc2c1c(=O)[nH]c1c(/C=C/CN)c(C3CCCCC3)c(C3CCCCC3)cc12	58	
Cc1[nH]nc2c1c(=O)n(C[C@H](F)CN)c1cc(C3CCCCC3)c(C3CCCCC3)cc21	3.1	65
Cc1ccc2[nH]c(=O)c3c(C)[nH]nc3c2c1	230	
CCn1c(=O)c2c(C)[nH]nc2c2cc3c(cc21)CN(C(=O)NCCN)CC3	12	> 10000
Cc1[nH]nc2c1c(=O)[nH]c1ccc(Cl)cc12	40	2980
Cc1cccc2c1[nH]c(=O)c1c(C)[nH]nc12	1490	
Cc1[nH]nc2c1c(=O)[nH]c1cc3ccccc3cc12	29	710
Cc1[nH]nc2c1c(=O)[nH]c1cc3c(cc12)CCCC3	130	1210
Cc1[nH]nc2c1c(=O)n(CCN)c1ccc(Cl)cc21	36	980
Cc1[nH]nc2c1c(=O)[nH]c1c(CCCN)c(C3CCCCC3)c(C3CCCCC3)cc12	290	
Cc1[nH]nc2c1c(=O)n(C[C@@H](F)CN)c1cc(C3CCCCC3)c(C3CCCCC3)cc21	3.2	83
Cc1[nH]nc2c1c(NCCCN)nc1ccc(Cl)cc12	220	
Cc1[nH]nc2c1c(=O)[nH]c1cccc(C)c12	> 100000	
Cc1[nH]nc2c1c(=O)[nH]c1cccc(Cl)c12	28900	
Cc1[nH]nc2c1c(=O)[nH]c1cc(Cl)ccc12	1980	
CCn1c(=O)c2c(C)[nH]nc2c2cc3c(cc21)CN(S(=O)(=O)CCN)CC3	10	> 10000
Cc1[nH]nc2c1c(=O)[nH]c1ccccc12	1370	
Cc1[nH]nc2c1c(OCCCN)nc1ccc(Cl)cc12	64	10200
CCn1c(=O)c2c(C)[nH]nc2c2cc3c(cc21)CN(C(=O)CN)CC3	18	> 10000
Cc1[nH]nc2c1c(=O)n(CCCCN)c1ccc(Cl)cc21	20	1010
Cc1[nH]nc2c1c(OCCN)nc1ccc(Cl)cc12	850	
Cc1[nH]nc2c1c(=O)n(CCCN)c1ccc(Cl)cc21	1.2	160

Reference: ChEMBL document CHEMBL1139824, “Optimization of a pyrazoloquinolinone class of Chk1 kinase inhibitors” (Bioorg Med Chem Lett, 2007)
